Measured values from article PMC3868989 (Pharmaceutical research, 2012).
In brackets after ≈: the same amount, converted by molar mass.

What was measured:
[1] = test system: pancreatic cancer cells BxPC-3; experiment: MTT cell growth assay, BxPC-3; format: cell-based; settings: BxPC-3 cells, 72 h treatment
In short: (§1)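 Cells grown at 37°C under humidified 5% CO2. BxPC-3 and MDA-MB-231 were in DMEM with 10% FBS, and PC3 was in RPMI with 10% FBS. Lines were STR-authenticated. Cells were seeded in 96-well plates and dosed 24 h after seeding. After 72 h, MTT 0.5 mg/ml was added for 2 h at 37°C. Medium was replaced with DMSO for 30 min at room temperature before reading absorbance. Eight replicate wells per treatment; each experiment run at least three times.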

[2] = Phase solubility analysis; format: physicochemical; settings: in presence of β-cyclodextrin 0-20 mM, water, 30 ± 2°C, 72 h
[3] = test system: prostate cancer cells PC3; experiment: MTT cell growth assay, PC3; format: cell-based; settings: 72 h treatment
In short: as §1

[4] = pancreas of mice; cited from earlier work
[5] = Pharmacokinetics and tissue distribution; format: in vivo; settings: mice, single i.v. dose CDF 5.0 mg/mice, at 2 h
In short: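 Female ICR-SCID mice, 8–10 weeks old, were starved overnight. Each received a single i.v. dose: test compound 5.0 mg/mouse, or its β-cyclodextrin 1:2 complex at 12.5 mg/mouse (5.0 mg equivalent). Vehicle was 1:1 ethanol/polysorbate 80 diluted tenfold with 5% glucose. About 200 μL blood was taken by cardiac puncture for serum. Pancreas was PBS-washed, blotted and weighed. Samples were stored at −80°C and quantified by validated LC-MS/MS.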

[6] = Water solubility study of CDF and CDF-β-cyclodextrin complexes; format: physicochemical; settings: distilled water, ambient temperature, shaken 2 h, UV 365 nm
In short: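 The complex was made by kneading the components at 2:1 molar ratio in alcohol/water for 1 h. It was dried at 45°C for 24 h, powdered and sieved (#80). Excess test compound or complex was dispersed in 25 ml distilled water and shaken 2 h at ambient temperature to equilibrium. Solutions were passed through a 0.22-μm filter and diluted with methanol. Absorbance was read at 365 nm.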

[7] = test system: breast cancer cells MDA-MB-231; experiment: MTT cell growth assay, MDA-MB-231; format: cell-based; settings: MDA-MB-231 cells, 72 h treatment
In short: as §1

IC50 [1]: 0.35 µM
phase solubility diagram type [2]: AN type
IC50 [3]: 0.26 µM
concentration in pancreas [5]: ~ 300 ng/g
concentration in serum [5]: ~ 6 ng/ml
water solubility [6]: 0.014 mg/mL (≈ 28.4 µM)
IC50 [7]: 0.325 µM
Compound: COc1cc(/C=C/C(=O)C(=Cc2ccc(F)c(F)c2)C(=O)/C=C/c2ccc(O)c(OC)c2)ccc1O [CDF, 3,4-difluorobenzo curcumin]
levels in pancreas relative to curcumin [4]: 10 times
